For experiment [1], the system named is SW-620. Nature of the experiment: Cytotoxicity against human SW620 cells at 50 uM after 48 hrs. Format: functional. The following applies: SW-620, 48 h. The procedure, abridged: (§1)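 Stock 1 × 10^-2 M in DMSO, diluted in RPMI-1640 (2 mM glutamine, pH 7.4, 10% FCS, penicillin/streptomycin). Cells grown at 37 C, 5% CO2; subconfluent cells trypsinised, >97% viable by trypan blue. Seeded at 10^5 cells/ml, grown 24 h, then exposed 48 h. TCA fixation at 4 C for 1 h, sulforhodamine B staining, Tris pH 10.4 solubilisation, OD 540 nm. Triplicate; mean of three experiments.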

The subject of experiment [2] is HT-29. The experiment is described as follows: Cytotoxicity against human HT29 cells at 50 uM after 48 hrs. It counts as functional. Particulars: HT-29, 48 h. The procedure, abridged:
as §1

The nature of experiment [3]: Cytotoxicity against human 502713 cells at 50 uM after 48 hrs. It counts as functional. Particulars: Homo sapiens, 502713, 48 h. The gist of the method:
as §1

Experiment [4] has as its system DU-145. Nature of the experiment: Cytotoxicity against human DU145 cells at 50 uM after 48 hrs. Format: functional. The following applies: DU-145, 48 h. The procedure, abridged:
as §1

Experiment [5] has as its system MCF7. Nature of the experiment: Cytotoxicity against human MCF7 cells at 50 uM after 48 hrs. Format: functional. Particulars: MCF7, 48 h. The gist of the method:
as §1

In experiment [6] the test system is SW-620. Nature of the experiment: Cytotoxicity against human SW620 cells at 10 uM after 48 hrs. It counts as functional. Particulars: SW-620, 48 h. The gist of the method: (§2)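 SRB growth assay. DMSO stock (1 × 10^-2 M) diluted in RPMI-1640 (2 mM glutamine, pH 7.4, 10% FCS, antibiotics). Trypsinized subconfluent cells with >97% viability (trypan blue) seeded at 10^5 cells/ml and grown 24 h, then exposed to compound 48 h at 37 °C, 5% CO2. Fixed with TCA at 4 °C for 1 h, stained with 0.4% SRB, solubilized in 0.01 M Tris pH 10.4, OD read at 540 nm. Run in triplicate; mean of three experiments.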

The test system of experiment [7] is HL-60. Nature of the experiment: Induction of apoptosis in human HL60 cells assessed as nucleosomal DNA fragmentation at 1 uM after 6 hrs. It counts as functional, cell-based. The gist of the method: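 HL-60 cells (2 × 10^6/3 ml) exposed to 1 µM compound for 6 h, with camptothecin as positive control and DMSO vehicle in untreated controls. DNA was extracted and run on 1.8% agarose gel to look for laddering.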

The nature of experiment [8]: Cytotoxicity against human 502713 cells at 1 uM after 48 hrs. It counts as functional. The following applies: Homo sapiens, 502713, 48 h. The procedure, abridged: as §2
Experiment [9] relates to MCF7. Nature of the experiment: Cytotoxicity against human MCF7 cells at 10 uM after 48 hrs. Format: functional. Particulars: MCF7, 48 h. The procedure, abridged: as §2
Experiment [10] concerns COLO 205. The experiment is described as follows: Cytotoxicity against human Colo205 cells at 1 uM after 48 hrs. Particulars: COLO 205, 48 h. It counts as functional. The procedure, abridged: as §2
Experiment [11] deals with DU-145. Nature of the experiment: Cytotoxicity against human DU145 cells at 10 uM after 48 hrs. Format: functional. Particulars: DU-145, 48 h. The procedure, abridged: as §2
Experiment [12] relates to DU-145. Nature of the experiment: Cytotoxicity against human DU145 cells at 1 uM after 48 hrs. It counts as functional. The following applies: DU-145, 48 h. The procedure, abridged: as §2
The subject of experiment [13] is MCF7. The experiment is described as follows: Cytotoxicity against human MCF7 cells at 1 uM after 48 hrs. It counts as functional. The following applies: MCF7, 48 h. The gist of the method: as §2
Experiment [14] is described as follows: Cytotoxicity against human 502713 cells at 10 uM after 48 hrs. The following applies: Homo sapiens, 502713, 48 h. It counts as functional. The gist of the method:
as §2

The subject of experiment [15] is SW-620. The experiment is described as follows: Cytotoxicity against human SW620 cells at 1 uM after 48 hrs. Format: functional. Particulars: SW-620, 48 h. The gist of the method:
as §2

Experiment [16] concerns HT-29. The experiment is described as follows: Cytotoxicity against human HT29 cells at 10 uM after 48 hrs. Format: functional. Particulars: HT-29, 48 h. The procedure, abridged: as §2

Consider 15 molecules from ChEMBL document CHEMBL1138253, “Cytotoxic and apoptotic activities of novel amino analogues of boswellic acids” (2007).

The structures appear in SMILES notation. The source made the active and inactive calls. No cut-off for these calls is given here.

For `O=c1[nH]cc(F)c(=O)[nH]1` [FLUOROURACIL], the inhibition (as a rule, the percentage by which the read-out fell short of the control) at 50 µM in [1] was determined as 41%; in [2], 36%; in experiment [3], 25%; in [4] it was 31%; in [5], 20%.
For the molecule `C[C@H]1[C@H](C)CC[C@]2(C)CC[C@]3(C)C(=CC[C@@H]4[C@@]5(C)CC[C@@H](O)[C@](C)(N)[C@@H]5CC[C@]43C)[C@H]12`, the inhibition at 10 µM turned out to be 73% in [6]; 42% in experiment [9]; 82% in [11]; 99% in [14]; 79% in experiment [16]. Moreover, the outcome in experiment [7] was Active. The inhibition at 1 µM in experiment [8] was found to be 35%; in [10], 30%; in [12] it was 3%; in [13], 0%; in experiment [15], 45%.
With `C[C@H]1[C@H](C)CC[C@]2(C)CC[C@]3(C)C(=CC(=O)[C@@H]4[C@@]5(C)CC[C@@H](O)[C@](C)(N)[C@@H]5CC[C@]43C)[C@H]12`, the inhibition at 10 µM in experiment [6] is 87%; in experiment [9], 44%; in experiment [11] it was 94%; in [14], 86%; in experiment [16] it was 71%. For the same molecule, the outcome in experiment [7] was Active. Further, the inhibition at 1 µM in [8] was determined as 48%; in [10], 48%; in [12], 16%; in experiment [13], 0%; in [15], 75%.
On to `CC(=O)O[C@@H]1CC[C@]2(C)[C@H]3C(=O)C=C4[C@@H]5[C@@H](C)[C@H](C)CC[C@]5(C)CC[C@@]4(C)[C@]3(C)CC[C@H]2[C@@]1(C)N`, for which the inhibition at 10 µM was 72% in experiment [6]; 1% in [9]; 16% in [11]; 55% in [14]; 21% in experiment [16]. Further, in [7], the result was Active.
With `CC(=O)O[C@@H]1CC[C@]2(C)[C@H]3CC=C4[C@@H]5[C@@H](C)[C@H](C)CC[C@]5(C)CC[C@@]4(C)[C@]3(C)CC[C@H]2[C@@]1(C)N`, the inhibition at 10 µM is 80% in experiment [6]; 10% in experiment [9]; 92% in experiment [11]; 96% in experiment [14]; 44% in experiment [16]. Further, in experiment [7], the result was Active. For the same molecule, the inhibition at 1 µM in experiment [8] was 6%; in experiment [10], 34%; in [12], 0%; in experiment [13], 0%; in experiment [15], 18%.
Consider `CCCC(=O)N[C@@]1(C)[C@@H](OC(=O)CCC)CC[C@@]2(C)[C@H]1CC[C@]1(C)[C@@H]2CC=C2[C@@H]3[C@@H](C)[C@H](C)CC[C@]3(C)CC[C@]21C`, for which the inhibition at 10 µM worked out at 21% in experiment [6]; 0% in experiment [9]; 0% in [11]; 14% in [14]; 0% in experiment [16].
Take `CO[C@@]12[C@H](COC(N)=O)C3=C(C(=O)C(C)=C(N)C3=O)N1C[C@@H]1N[C@@H]12` [MITOMYCIN]: the inhibition at 10 µM in experiment [6] stood at 67%; in experiment [9] it was 78%; in [11], 56%; in experiment [14], 84%; in experiment [16], 63%.
With `COC(=O)[C@@]1(C)C(=O)CC[C@]2(C)[C@H]3CC=C4[C@@H]5[C@@H](C)[C@H](C)CC[C@]5(C)CC[C@@]4(C)[C@]3(C)CC[C@@H]12`, the inhibition at 10 µM in experiment [6] stood at 3%; in [9], 0%; in experiment [11], 12%; in experiment [14] it was 27%; in [16], 12%.
On to `CC(=O)O[C@@H]1CC[C@@]2(C)[C@@H](CC[C@]3(C)[C@@H]2C(=O)C=C2[C@@H]4[C@@H](C)[C@H](C)CC[C@]4(C)CC[C@]23C)[C@@]1(C)C(=O)O` [AKBA], for which the inhibition at 10 µM in experiment [6] worked out at 2%; in [9] it was 12%; in [11] it was 10%; in [14] it was 8%; in [16] it was 24%.
In the same order, the values of `C[C@H]1[C@H](C)CC[C@]2(C)CC[C@]3(C)C(=CC(=O)[C@@H]4[C@@]5(C)CC[C@H](O)[C@](C)(C(=O)O)[C@@H]5CC[C@]43C)[C@H]12` are 1%, 16%, 3%, 27% and 0%.
On to `CCC(=O)N[C@@]1(C)[C@@H](OC(=O)CC)CC[C@@]2(C)[C@H]1CC[C@]1(C)[C@@H]2CC=C2[C@@H]3[C@@H](C)[C@H](C)CC[C@]3(C)CC[C@]21C`, for which the inhibition at 10 µM in experiment [6] stood at 13%; in experiment [9], 0%; in experiment [11], 11%; in experiment [14] it was 0%; in experiment [16], 24%.
Regarding `CC[C@@]1(O)C(=O)OCc2c1cc1n(c2=O)Cc2cc3ccccc3nc2-1`, in experiment [7], the outcome was Active.
As to `CC(=O)O[C@H]1CC[C@@]2(C)[C@@H](CC[C@]3(C)[C@@H]2C(=O)C=C2[C@@H]4[C@@H](C)[C@H](C)CC[C@]4(C)CC[C@]23C)[C@@]1(C)C(=O)O`, the inhibition at 10 µM in [6] is 0%; in [9] it was 21%; in experiment [11] it was 0%; in experiment [14], 23%; in experiment [16], 19%.
Regarding `COc1cccc2c1C(=O)c1c(O)c3c(c(O)c1C2=O)C[C@@](O)(C(=O)CO)C[C@@H]3O[C@H]1C[C@H](N)[C@H](O)[C@H](C)O1` [DOXORUBICIN], the inhibition at 1 µM worked out at 5% in experiment [8]; 62% in [10]; 56% in [12]; 74% in [13]; 36% in experiment [15].
Regarding `C[C@H]1[C@H](C)CC[C@]2(C)CC[C@]3(C)C(=CC(=O)[C@@H]4[C@@]5(C)CC[C@@H](O)[C@](C)(C(=O)O)[C@@H]5CC[C@]43C)[C@H]12` [11-KETO BOSWELLIC ACID], the inhibition at 10 µM is 7% in experiment [6]; 0% in [9]; 0% in [11]; 0% in experiment [14]; 7% in experiment [16].
